In brackets after ≈: the same amount, converted by molar mass.
What was measured:
Adenosine receptor A1 [1] = biological target: T1, Adenosine receptor A1 (Homo sapiens, UniProt P30542); assay: Displacement of [125I]ABA from human adenosine A1 receptor expressed in CHOK1 cells; format: cell-based, CHO-K1
T1 sequence (P30542 whole entry): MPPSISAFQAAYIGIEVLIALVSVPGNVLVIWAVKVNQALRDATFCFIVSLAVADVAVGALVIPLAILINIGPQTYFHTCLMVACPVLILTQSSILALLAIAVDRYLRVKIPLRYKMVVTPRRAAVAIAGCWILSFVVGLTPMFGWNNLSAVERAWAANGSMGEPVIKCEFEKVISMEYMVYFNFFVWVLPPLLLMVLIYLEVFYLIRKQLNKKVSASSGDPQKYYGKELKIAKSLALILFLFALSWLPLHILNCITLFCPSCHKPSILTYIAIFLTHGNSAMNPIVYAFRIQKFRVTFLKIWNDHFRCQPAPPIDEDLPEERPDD
How it was run: (§1)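 Membranes from stably transfected CHO-K1 (hA1) or HEK (hA2A, hA2B, hA3) cells, 2 h at room temperature in 50 mM HEPES pH 7.4, 1 mM EDTA, 5 mM MgCl2, 1 U/mL adenosine deaminase. 5% DMSO final except hA3. Full curves 10^-11–10^-5 M, seven concentrations, four determinations each. Filtration, γ-counting, Ki derived.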

Adenosine receptor A2a [2] = biological target: Adenosine receptor A2a (Homo sapiens, UniProt P29274); assay: Displacement of [125I]ZM-241385 from human adenosine A2A receptor expressed in HEK cells; format: cell-based, HEK293; how it was run: as §1
Adenosine receptor A2b = biological target: T2, Adenosine receptor A2b (Homo sapiens, UniProt P29275); assay: Displacement of [125I]3-(4-aminobenzyl)-8-phenyloxyacetate-1-propyl-xanthine from human adenosine A2B receptor expressed in HEK cells; format: cell-based, HEK293; how it was run: as §1
T2 sequence (P29275 whole entry): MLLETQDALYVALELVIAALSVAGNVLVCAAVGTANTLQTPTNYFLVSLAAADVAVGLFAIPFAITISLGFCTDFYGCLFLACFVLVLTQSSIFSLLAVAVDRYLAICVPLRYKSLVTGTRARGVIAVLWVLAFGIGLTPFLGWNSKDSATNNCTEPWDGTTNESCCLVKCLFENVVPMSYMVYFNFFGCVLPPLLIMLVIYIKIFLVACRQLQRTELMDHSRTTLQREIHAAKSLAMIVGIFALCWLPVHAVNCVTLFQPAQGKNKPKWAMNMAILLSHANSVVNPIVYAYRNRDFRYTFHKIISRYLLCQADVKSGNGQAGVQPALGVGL

[3] = biological target: T3, Adenosine receptor A3 (Homo sapiens) (UniProt P0DMS8); assay: Displacement of [125I]ABA from human adenosine A3 receptor expressed in HEK cells relative to control; format: cell-based; set-up: concentration or dose not given beside the values; conditions: HEK293
T3 sequence (whole entry): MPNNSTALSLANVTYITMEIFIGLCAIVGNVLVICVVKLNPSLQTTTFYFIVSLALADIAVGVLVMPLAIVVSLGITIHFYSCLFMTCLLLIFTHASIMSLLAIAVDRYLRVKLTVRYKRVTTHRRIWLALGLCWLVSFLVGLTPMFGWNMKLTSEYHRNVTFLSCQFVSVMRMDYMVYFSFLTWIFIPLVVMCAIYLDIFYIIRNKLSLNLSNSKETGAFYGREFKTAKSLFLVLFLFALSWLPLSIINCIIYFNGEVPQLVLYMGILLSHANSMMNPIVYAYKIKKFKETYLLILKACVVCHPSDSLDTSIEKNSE
How it was run: (§2)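 Single-point screen at 1 µM antagonist, run in duplicate, on transfected-cell membranes: CHO-K1 (hA1), HEK (hA2A, hA2B, hA3). 2 h at room temperature in 50 mM HEPES pH 7.4, 1 mM EDTA, 5 mM MgCl2, 1 U/mL adenosine deaminase; 5% DMSO except hA3. Nonspecific binding with 50 µM XAC, or 10 µM BW-1433 for hA3. Result is % radioligand bound relative to control.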

[4] = biological target: Adenosine receptors; A1 & A2a (Homo sapiens) (UniProt P30542+P29274); assay: Selectivity for human adenosine A1 receptor over human adenosine A2A receptor; format: protein assay
[5] = biological target: T4, Adenosine receptor A2b (Homo sapiens) (UniProt P29275); assay: Displacement of [125I]3-(4-aminobenzyl)-8-phenyloxyacetate-1-propyl-xanthine from human adenosine A2B receptor expressed in HEK cells relative to control; format: cell-based; set-up: concentration or dose not given beside the values; conditions: HEK293; how it was run: as §2
T4 sequence (whole entry): T2 sequence (P29275 whole entry)

Adenosine receptor A1 [6] = biological target: T5, Adenosine receptor A1 (Rattus norvegicus, UniProt P25099); assay: Displacement of [3H]CPX from rat brain cortex adenosine A1 receptor
T5 sequence (P25099 whole entry): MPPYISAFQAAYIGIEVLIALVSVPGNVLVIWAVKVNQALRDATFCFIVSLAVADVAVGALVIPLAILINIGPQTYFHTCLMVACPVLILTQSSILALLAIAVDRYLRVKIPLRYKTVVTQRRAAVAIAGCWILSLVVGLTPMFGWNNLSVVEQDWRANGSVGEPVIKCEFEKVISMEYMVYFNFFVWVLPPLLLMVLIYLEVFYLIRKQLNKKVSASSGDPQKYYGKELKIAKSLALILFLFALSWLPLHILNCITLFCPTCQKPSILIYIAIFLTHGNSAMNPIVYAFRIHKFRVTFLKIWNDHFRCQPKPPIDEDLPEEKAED
How it was run: (§3)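 Crude membranes (10-20 µg protein) from rat brain cortex (A1, 2 nM 3H-CPX) or striatum (A2A, 0.5-1.2 nM 3H-ZM241385) incubated 90 min at room temperature in 50 mM Tris-HCl pH 7.4 with 2 U/mL adenosine deaminase. Stopped with ice-cold buffer, then vacuum filtration and scintillation counting. Ki from concentration-response displacement.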

[7] = Oral bioavailability in Sprague-Dawley rat at 2 mg, po; format: ADME, organism-based; conditions: in vivo
How it was run: (§4)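 Pharmacokinetics after one oral dose in male Sprague-Dawley rats (1 mg/kg, or 2 mg dose), beagle dogs and cynomolgus monkeys (1 mg/kg). Bioavailability, half-life, clearance and volume of distribution reported as mean ± variation.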

[8] = Half life in Sprague-Dawley rat at 2 mg, po; format: ADME, organism-based; conditions: in vivo; how it was run: as §4
[9] = Clearance in Sprague-Dawley rat at 2 mg, po; format: ADME, organism-based; conditions: in vivo; how it was run: as §4
Rattus norvegicus [10] = assay: Volume of distribution in Sprague-Dawley rat at 2 mg, po; format: ADME, organism-based; conditions: in vivo; how it was run: as §4
[11] = Aqueous solubility of the compound; format: physicochemical; conditions: water
How it was run: (§5)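 Solubility of each compound measured in sterile water for injection, 0.9% saline, 5% dextrose in water, ethanol and octanol; values in mg/mL from duplicate determinations per solvent, individual values varying <5%.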

[12] = Solubility in 0.9% saline; format: physicochemical; how it was run: as §5
[13] = Solubility in 5% dextrose in water; format: physicochemical; how it was run: as §5
[14] = Solubility in ethanol; format: physicochemical; how it was run: as §5
[15] = Solubility in octanol; format: physicochemical; how it was run: as §5
Adenosine receptor A3 = biological target: T6, Adenosine receptor A3 (Homo sapiens, UniProt P0DMS8); assay: Displacement of [125I]ABA from human adenosine A3 receptor expressed in HEK cells; format: cell-based, HEK293
T6 sequence (P0DMS8 whole entry): T3 sequence (whole entry)
How it was run: as §1, with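 “hA3. Radioligands: 0.3 nM (hA1) or 0.6 nM (hA3) 125I-ABA, 0.7 nM 125I-ZM241385, 0.5 nM A2B ligand.” for “hA3.”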

Adenosine receptor A2a [16] = biological target: Adenosine receptor A2a (Rattus norvegicus, UniProt P30543); assay: Displacement of [3H]ZM-241385 from rat brain striatum adenosine A2A receptor; how it was run: as §3
Rattus norvegicus [17] = assay: Natriuretic effect in orally dosed rat; format: ADME, organism-based; conditions: po
How it was run: (§6)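 Male Sprague-Dawley rats in metabolic cages dosed by gavage in 0.5% CMC suspension, 0.001-3 mg/kg (n=3-5 per group; vehicle n=3). Urine collected 4 h, volume measured gravimetrically, Na and K by flame photometry. Urine flow and UNaV expressed per hour, averaged over 4 h.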

[18] = Oral bioavailability in Sprague-Dawley rat at 1 mg/kg, po; format: ADME, organism-based; conditions: in vivo; how it was run: as §4
[19] = Oral bioavailability in Beagle dog at 1 mg/kg, po; format: ADME, organism-based, Canis lupus familiaris; conditions: in vivo; how it was run: as §4
[20] = Oral bioavailability in cynomolgus monkey at 1 mg/kg, po; format: ADME, organism-based, Macaca fascicularis; conditions: in vivo; how it was run: as §4
[21] = Half life in Sprague-Dawley rat at 1 mg/kg, po; format: ADME, organism-based; set-up: dose 1 mg/kg, route oral; conditions: in vivo; how it was run: as §4
[22] = Half life in Beagle dog at 1 mg/kg, po; format: ADME, organism-based, Canis lupus familiaris; set-up: dose 1 mg/kg, route oral; conditions: in vivo; how it was run: as §4
[23] = Half life in cynomolgus monkey at 1 mg/kg, po; format: ADME, organism-based, Macaca fascicularis; set-up: dose 1 mg/kg, route oral; conditions: in vivo; how it was run: as §4
[24] = Clearance in Sprague-Dawley rat at 1 mg/kg, po; format: ADME, organism-based; set-up: dose 1 mg/kg, route oral; conditions: in vivo; how it was run: as §4
[25] = Clearance in Beagle dog at 1 mg/kg, po; format: ADME, organism-based, Canis lupus familiaris; set-up: dose 1 mg/kg, route oral; conditions: in vivo; how it was run: as §4
[26] = Clearance in cynomolgus monkey at 1 mg/kg, po; format: ADME, organism-based, Macaca fascicularis; set-up: dose 1 mg/kg, route oral; conditions: in vivo; how it was run: as §4
Rattus norvegicus [27] = assay: Volume of distribution in Sprague-Dawley rat at 1 mg/kg, po; format: ADME, organism-based; set-up: dose 1 mg/kg, route oral; conditions: in vivo; how it was run: as §4
Canis familiaris = assay: Volume of distribution in Beagle dog at 1 mg/kg, po; format: ADME, organism-based, Canis lupus familiaris; set-up: dose 1 mg/kg, route oral; conditions: in vivo; how it was run: as §4
Cynomolgus monkey = assay: Volume of distribution in cynomolgus monkey at 1 mg/kg, po; format: ADME, organism-based, Macaca fascicularis; set-up: dose 1 mg/kg, route oral; conditions: in vivo; how it was run: as §4
Rattus norvegicus [28] = assay: Diuretic effect in orally dosed rat; format: ADME, organism-based; conditions: Urine, po; how it was run: as §6
Rattus norvegicus [29] = organism: Rattus norvegicus; assay: Reversal of CPA inhibition of isoproterenol-stimulated rat atria; format: functional, organism-based; conditions: Cardiac atrium
How it was run: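 Isolated rat atria in Krebs buffer at 37 °C gassed with 95% O2/5% CO2, pH 7.4, stimulated with 30 nM isoproterenol. EC50 taken at 50% restoration, 5 atria per dose group.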

Chain of Adenosine receptor A2a (Homo sapiens, UniProt P29274) (P29274 whole entry): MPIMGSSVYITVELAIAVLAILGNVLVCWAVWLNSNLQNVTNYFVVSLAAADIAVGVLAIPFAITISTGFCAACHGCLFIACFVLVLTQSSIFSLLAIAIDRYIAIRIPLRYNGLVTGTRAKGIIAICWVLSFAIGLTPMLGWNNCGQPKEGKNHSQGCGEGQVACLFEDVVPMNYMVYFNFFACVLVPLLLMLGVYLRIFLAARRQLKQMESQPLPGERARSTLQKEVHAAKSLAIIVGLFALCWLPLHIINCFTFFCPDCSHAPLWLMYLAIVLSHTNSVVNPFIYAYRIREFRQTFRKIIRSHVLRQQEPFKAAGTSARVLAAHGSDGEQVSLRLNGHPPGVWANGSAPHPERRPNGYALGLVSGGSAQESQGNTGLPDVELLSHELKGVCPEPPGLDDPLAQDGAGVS
Chain of Adenosine receptor A2a (Rattus norvegicus, UniProt P30543) (P30543 whole entry): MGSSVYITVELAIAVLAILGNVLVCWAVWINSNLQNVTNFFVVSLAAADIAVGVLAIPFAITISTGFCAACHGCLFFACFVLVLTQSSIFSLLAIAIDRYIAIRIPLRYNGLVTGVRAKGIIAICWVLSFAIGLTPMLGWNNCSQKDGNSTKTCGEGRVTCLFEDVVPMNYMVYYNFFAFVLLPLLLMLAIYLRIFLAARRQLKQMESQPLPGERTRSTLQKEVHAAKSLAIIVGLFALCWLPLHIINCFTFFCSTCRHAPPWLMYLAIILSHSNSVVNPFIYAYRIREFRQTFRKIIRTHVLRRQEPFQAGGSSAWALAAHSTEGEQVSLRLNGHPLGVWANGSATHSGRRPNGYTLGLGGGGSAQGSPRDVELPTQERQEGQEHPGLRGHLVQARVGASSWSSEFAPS

| Structure (SMILES) | Ki (Adenosine receptor A1 [1]) | Ki (Adenosine receptor A2a [2]) | Ki (Adenosine receptor A2b) | Activity [3] | Ratio Ki [4] | Ki (Adenosine receptor A1 [6]) | solubility [11] | solubility [12] | solubility [13] | Ki (Adenosine receptor A3) | Ki (Adenosine receptor A2a [16]) | other results |
| --- | --- | --- | --- | --- | --- | --- | --- | --- | --- | --- | --- | --- |
| CCCn1c(=O)c2nc([C@]34CC[C@](C(=O)N(C)CC(=O)OC)(CC3)CC4)[nH]c2n(CCC)c1=O | 0.112 µM | > 10 µM | 0.296 µM | 88% | > 89 | – | – | – | – | – | – | – |
| CCCn1c(=O)c2nc([C@]34CC[C@](C(=O)O)(CC3)CC4)[nH]c2n(CCC)c1=O | 0.033 µM | 1.07 µM | – | 100% | 32 | 0.0078 µM | 18.1 mg/mL (≈ 46.6 mM) | 29.8 mg/mL (≈ 76.7 mM) | 63 mg/mL (≈ 162 mM) | – | – | Activity [5]: 48%; bioavailability [7]: 97%; half-life [8]: 2.14 h; CL/F [9]: 2.26 mL/min/kg; Vdss (Rattus norvegicus [10]): 0.57 L/kg; solubility [14]: 51 mg/mL (≈ 131 mM); solubility [15]: 60 mg/mL (≈ 154 mM) |
| CCCn1c(=O)c2[nH]c([C@]34CC[C@](CCC(=O)O)(CC3)CC4)nc2n(CCC)c1=O | – | 6.41 µM | 0.09 µM | – | – | 0.0013 µM | 24.4 mg/mL (≈ 58.6 mM) | 25.4 mg/mL (≈ 61 mM) | 12.4 mg/mL (≈ 29.8 mM) | > 10 µM | 2.44 µM | ED50 (Rattus norvegicus [17]): 0.015 mg/kg; bioavailability [18]: 99%; bioavailability [19]: 78%; bioavailability [20]: 94%; half-life [21]: 3.14 h; half-life [22]: 6.4 h; half-life [23]: 11.1 h; CL/F [24]: 1.56 mL/min/kg; CL/F [25]: 11.8 mL/min/kg; CL/F [26]: 5.82 mL/min/kg; Vdss (Rattus norvegicus [27]): 0.32 L/kg; Vdss (Canis familiaris): 2.64 L/kg; Vdss (Cynomolgus monkey): 4.25 L/kg; ED50 (Rattus norvegicus [28]): 0.015 mg/kg; EC50 (Rattus norvegicus [29]): 0.0161 µM; Kb (Rattus norvegicus [29]; read-out: pA2 (converted)): 0.000158 µM |
| CCCn1c(=O)c2nc([C@]34CC[C@](C(=O)NCC(=O)OC)(CC3)CC4)[nH]c2n(CCC)c1=O | 0.008 µM | 0.681 µM | 0.207 µM | – | 85 | – | – | – | – | 6.7 µM | – | – |
| CCCn1c(=O)c2nc([C@]34CC[C@](CC(=O)O)(CC3)CC4)[nH]c2n(CCC)c1=O | – | – | – | – | – | 0.0225 µM | – | – | – | – | 8.96 µM | – |

From ChEMBL document CHEMBL1137359, “Potent and orally bioavailable 8-bicyclo[2.2.2]octylxanthines as adenosine A1 receptor antagonists” (J Med Chem, 2006)
